Assay results collected from several papers.
Lines come from different studies, so protocols differ.
Target: Cyclin-dependent kinase 17 (CDK17, Homo sapiens, UniProt Q00537)

| Structure (SMILES) | assay | conditions | remaining binding [%] |
| --- | --- | --- | --- |
| Cc1cnc(Nc2ccc(C(=O)N3CCC(N4CCCC4)CC3)cc2)nc1-c1cc2ccccc2s1 | binding, competition with immobilised ligand | 1 µM | 9.2 |
| N[C@@H]1CCN(c2nccc(-c3cnn4ncccc34)n2)C1 | binding | 1 µM | 100 |
| COc1ncc2cc3ccccc3nc2c1C#N | cell-free assay, competition with immobilised ligand | 5 µM | 100 |
| C[C@@H](c1ccc(-n2cnc3c(N)ncnc32)cc1)N1CCc2nn(C)c(Cc3ccccc3)c2C1=O | binding, competition with immobilised ligand | 0.1 µM | 91 |
| CN(C)c1nccc(-c2cnc3ncccn23)n1 | binding | 1 µM | 84 |
| COc1cccc(CNC(=O)c2nc3scc(COCc4ccc(C(=O)O)cc4)c3c(=O)[nH]2)c1 | cell-free assay, competition with immobilised ligand | 1 µM | 87.8 |
| COc1cnc(Nc2cccc(S(N)(=O)=O)c2)nc1N1CCN(c2ccccc2)C(=O)C1 | binding, competition with immobilised ligand | 1 µM | 100 |
| C[C@H]1CCN(c2nccc(-c3cnn4ncccc34)n2)C1 | binding | 1 µM | 0 |
| C[C@@H]1CN(c2cc(-c3n[nH]c4ccc(OC5(C)CC5)cc34)ncn2)C[C@H](C)O1 | cell-free assay, competition with immobilised ligand | 0.1 µM | 89 |
| O=C(NCCCN1CCOCC1)c1ccc(Nc2nccc(-c3cc4ccccc4s3)n2)cc1 | binding, competition with immobilised ligand | 1 µM | 63 |
| CN(C)C(=O)Cn1cc(-c2nc(C3(c4ccc(-c5cnc(N)nc5)cc4)CC3)no2)cn1 | cell-free assay, competition with immobilised ligand | 1 µM | 100 |
| Nc1ncc2c(n1)-c1c([nH]c3ccc(C#CC4CC4)cc13)CCCC2 | binding, competition with immobilised ligand | 1 µM | 85 |
| CN1CCN(c2cnc3c(C4CCN(C(=O)c5ccc(OC(F)(F)F)cc5N)CC4)ncnc3c2)CC1 | cell-free assay, competition with immobilised ligand | 1 µM | 93 |
| O=C(c1ccc(Nc2ncc(Cl)c(-c3cc4ccccc4s3)n2)cc1)N1CCC(N2CCCC2)CC1 | binding, competition with immobilised ligand | 1 µM | 0 |
| CN(C)c1nccc(-c2cnn3ncccc23)n1 | binding | 1 µM | 100 |
| Cc1c(NC(=O)c2cc(C(N)=O)nc3cc(F)ccc23)c(C(F)(F)F)nn1Cc1ccc(C(C)(C)C)cc1 | cell-free assay, competition with immobilised ligand | 1 µM | 100 |
| CN(C)c1ncc(F)c(-c2cnn3ncccc23)n1 | binding | 1 µM | 97 |
| O=C(Nc1c[nH]nc1C(=O)NC1CCNCC1)c1cc(F)cc(F)c1 | binding, competition with immobilised ligand | 1 µM | 20 |
| c1cnn2ncc(-c3ccnc(N4CCC45COC5)n3)c2c1 | binding | 1 µM | 87 |
| CC1=C(C#N)[C@@H](c2ccc3[nH]nc(C)c3c2)C(C#N)=C(c2ccc(Cl)cc2)N1 | cell-free assay, competition with immobilised ligand | 1 µM | 87.2 |
